Columns and labels:
[1] = tested on: A549-PDL1 xenografts; assay: In vivo pretargeting biodistribution; parameters: species or system mice; details: 1 h after [^18F]PEG12-Tz; for A549-PDL1 tumor uptake / blood uptake / bone uptake / brain uptake / gall bladder uptake / heart uptake / intestine uptake / kidney uptake / liver uptake / lung uptake / muscle uptake / spleen uptake / stomach uptake / tumor/blood / tumor/muscle: n = 3; for tumor/blood / tumor/muscle: biodistribution
Method in brief: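 Male BALB/c nude mice (4–6 weeks, 13–18 g) received 5 × 10^6 A549-PDL1 and A549 cells in PBS subcutaneously behind the right armpit and were used once tumors reached 5–10 mm. Durvalumab-TCO or atezolizumab-TCO (300 μg in 150 μL PBS) was given i.v. by tail vein. After 24, 48 or 72 h, [18F]PEG12-Tz (1.85 MBq) was given i.v. Mice were killed 1 h later, and organs were weighed, γ-counted and expressed as %ID/g; n = 3. Controls: radioligand alone; blocking by co-injection of 50-fold molar excess atezolizumab plus 50 μg unlabeled tetrazine.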

[2] = tested on: A549-PDL1 cells; assay: Cellular uptake and internalization; type: cell-based
Method in brief: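 A549 cells stably transfected with PD-L1 by lentiviral infection, grown in RPMI-1640 with 15% FBS at 37 °C, 5% CO2. Cells were incubated with in vitro ligated [18F]Tz-TCO-antibody for 30, 60, 120 and 180 min at 37 °C, then washed twice in ice-cold PBS. Surface activity was stripped with glycine HCl (1 mol/L, pH 2.2) for 10 min at 37 °C. The lysate gave the internalized fraction; washes plus lysate gave total uptake, γ-counted. Three experiments, each in triplicate.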

[3] = target: PD-L1 (Homo sapiens, UniProt Q9NZQ7); assay: Saturation binding on A549-PDL1 cells; details: 37 °C, 1 h
Chain of PD-L1 (Q9NZQ7 19-290): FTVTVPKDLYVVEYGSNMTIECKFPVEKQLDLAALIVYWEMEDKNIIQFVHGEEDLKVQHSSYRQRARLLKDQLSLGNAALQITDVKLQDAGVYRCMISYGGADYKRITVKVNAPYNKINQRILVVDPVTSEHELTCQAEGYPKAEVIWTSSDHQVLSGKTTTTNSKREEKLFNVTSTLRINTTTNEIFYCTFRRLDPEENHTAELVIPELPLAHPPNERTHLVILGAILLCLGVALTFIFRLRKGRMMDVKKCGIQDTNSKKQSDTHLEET
Method in brief: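 Antibody-TCO was ligated with [18F]Tz in PBS (pH 7) at room temperature, and the purified conjugate was added at 0.08–10 nM to A549-PDL1 cells (2 × 10^5/well) for 1 h at 37 °C. Nonspecific binding used 100-fold excess unlabeled antibody added 1 h beforehand. Cell-bound activity was γ-counted. Each condition was run in triplicate, and Kd came from one-site specific-binding nonlinear regression.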

[4] = tested on: A549-PDL1 xenografts; assay: Pretargeted micro-PET/CT imaging; type: in vivo, mice; details: for A549-PDL1 tumor uptake (PET): 1 h postinjection of [^18F]PEG12-Tz
[5] = Estimated human dosimetry
Method in brief: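 Male nude mice bearing A549-PDL1 xenografts were imaged by micro-PET/CT under 2–3% isoflurane on a heating pad, with OSEM reconstruction and %ID/g quantification. Pretargeted arm: atezolizumab-TCO 300 μg i.v., then 48 h later the 18F-tetrazine (3.7 MBq) i.v. Direct arm: [18F]Tz-TCO-atezolizumab 7.4 MBq/mouse i.v., imaged at 1, 2, 4, 6 and 8 h. Mouse data were extrapolated to human organ doses.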

## durvalumab pretargeted: pretargeting pair: durvalumab-TCO injected first, [^18F]PEG12-Tz 24-72 h later, ligated in vivo
[1]; 24 h after antibody-TCO 300 μg
  A549-PDL1 tumor uptake: 2.52 ± 0.16 % ID/g
  blood uptake: 8.80 ± 0.50 % ID/g
  bone uptake: 1.16 ± 0.27 % ID/g
  brain uptake: 0.29 ± 0.07 % ID/g
  gall bladder uptake: 1.29 ± 0.08 % ID/g
  heart uptake: 2.66 ± 0.49 % ID/g
  intestine uptake: 0.54 ± 0.14 % ID/g
  kidney uptake: 3.12 ± 0.31 % ID/g
  liver uptake: 1.93 ± 0.59 % ID/g
  lung uptake: 7.06 ± 1.90 % ID/g
  muscle uptake: 0.72 ± 0.10 % ID/g
  spleen uptake: 1.27 ± 0.22 % ID/g
  stomach uptake: 0.50 ± 0.06 % ID/g
  tumor/blood: 0.29 ± 0.04
  tumor/muscle: 3.51 ± 0.75
[1]; 48 h after antibody-TCO 300 μg
  A549-PDL1 tumor uptake: 1.91 ± 0.38 % ID/g
  blood uptake: 6.08 ± 1.82 % ID/g
  bone uptake: 0.98 ± 0.26 % ID/g
  brain uptake: 0.16 ± 0.04 % ID/g
  gall bladder uptake: 1.11 ± 0.35 % ID/g
  heart uptake: 1.57 ± 0.27 % ID/g
  intestine uptake: 0.40 ± 0.07 % ID/g
  kidney uptake: 2.68 ± 0.46 % ID/g
  liver uptake: 1.19 ± 0.23 % ID/g
  lung uptake: 3.19 ± 1.02 % ID/g
  muscle uptake: 0.56 ± 0.20 % ID/g
  spleen uptake: 0.48 ± 0.34 % ID/g
  stomach uptake: 0.33 ± 0.09 % ID/g
  tumor/blood: 0.31 ± 0.07
  tumor/muscle: 3.39 ± 0.46
[1]; 72 h after antibody-TCO 300 μg
  A549-PDL1 tumor uptake: 1.60 ± 0.23 % ID/g
  blood uptake: 5.29 ± 0.50 % ID/g
  bone uptake: 0.53 ± 0.04 % ID/g
  brain uptake: 0.14 ± 0.01 % ID/g
  gall bladder uptake: 0.99 ± 0.22 % ID/g
  heart uptake: 1.40 ± 0.28 % ID/g
  intestine uptake: 0.51 ± 0.15 % ID/g
  kidney uptake: 2.27 ± 0.37 % ID/g
  liver uptake: 1.01 ± 0.16 % ID/g
  lung uptake: 2.01 ± 0.06 % ID/g
  muscle uptake: 0.43 ± 0.06 % ID/g
  spleen uptake: 0.62 ± 0.13 % ID/g
  stomach uptake: 0.75 ± 0.28 % ID/g
  tumor/blood: 0.30 ± 0.02
  tumor/muscle: 3.68 ± 0.98

## durvalumab-TCO: durvalumab (anti-PD-L1 antibody) modified with TCO-PEG4-NHS Ester, average 12 TCO per antibody
[1]; 24 h after antibody-TCO 300 μg
  A549-PDL1 tumor uptake: 2.52 ± 0.16 % ID/g
  blood uptake: 8.80 ± 0.50 % ID/g
  lung uptake: 7.06 ± 1.90 % ID/g
  tumor/blood: 0.29
  tumor/muscle: 3.51
[1]; 48 h after antibody-TCO 300 μg
  A549-PDL1 tumor uptake: 1.91 ± 0.38 % ID/g
[1]; 72 h after antibody-TCO 300 μg
  A549-PDL1 tumor uptake: 1.60 ± 0.23 % ID/g

## [^18F]Tz-TCO-durvalumab: in vitro ligation product of [^18F]Tz with durvalumab-TCO
[2]; 30 min
  cellular uptake: 5.13 % ID/10^6 cells
[2]; 180 min
  cellular uptake: 8.40 % ID/10^6 cells
  internalization rate: 73.2%
[3]
  Kd: 2.39 nM

## atezolizumab pretargeted: pretargeting pair: atezolizumab-TCO injected first, [^18F]PEG12-Tz 24-72 h later, ligated in vivo
[1]; 24 h after antibody-TCO 300 μg
  A549-PDL1 tumor uptake: 1.16 ± 0.06 % ID/g
  blood uptake: 1.72 ± 0.09 % ID/g
  bone uptake: 0.38 ± 0.07 % ID/g
  brain uptake: 0.06 ± 0.01 % ID/g
  gall bladder uptake: 0.94 ± 0.11 % ID/g
  heart uptake: 0.93 ± 0.05 % ID/g
  intestine uptake: 0.51 ± 0.12 % ID/g
  kidney uptake: 2.04 ± 0.09 % ID/g
  liver uptake: 0.87 ± 0.08 % ID/g
  lung uptake: 1.78 ± 0.34 % ID/g
  muscle uptake: 0.26 ± 0.04 % ID/g
  spleen uptake: 0.71 ± 0.04 % ID/g
  stomach uptake: 0.40 ± 0.16 % ID/g
[1]; 48 h after antibody-TCO 300 μg
  A549-PDL1 tumor uptake: 1.65 ± 0.29 % ID/g
  blood uptake: 1.86 ± 0.15 % ID/g
  bone uptake: 0.28 ± 0.02 % ID/g
  brain uptake: 0.05 ± 0.01 % ID/g
  gall bladder uptake: 0.94 ± 0.24 % ID/g
  heart uptake: 1.02 ± 0.14 % ID/g
  intestine uptake: 0.62 ± 0.22 % ID/g
  kidney uptake: 2.82 ± 0.52 % ID/g
  liver uptake: 0.96 ± 0.18 % ID/g
  lung uptake: 1.65 ± 0.11 % ID/g
  muscle uptake: 0.31 ± 0.08 % ID/g
  spleen uptake: 0.71 ± 0.12 % ID/g
  stomach uptake: 0.37 ± 0.06 % ID/g
[1]; 72 h after antibody-TCO 300 μg
  A549-PDL1 tumor uptake: 0.90 ± 0.23 % ID/g
  blood uptake: 1.48 ± 0.50 % ID/g
  bone uptake: 0.38 ± 0.03 % ID/g
  brain uptake: 0.05 ± 0.01 % ID/g
  gall bladder uptake: 0.63 ± 0.21 % ID/g
  heart uptake: 0.74 ± 0.28 % ID/g
  intestine uptake: 0.55 ± 0.15 % ID/g
  kidney uptake: 2.22 ± 0.37 % ID/g
  liver uptake: 0.71 ± 0.16 % ID/g
  lung uptake: 0.92 ± 0.06 % ID/g
  muscle uptake: 0.29 ± 0.06 % ID/g
  spleen uptake: 0.81 ± 0.13 % ID/g
  stomach uptake: 0.32 ± 0.11 % ID/g
[4]; 24 h interval
  A549-PDL1 tumor uptake (PET): 0.79 ± 0.06 % ID/g
[4]; 48 h interval
  A549-PDL1 tumor uptake (PET): 0.94 ± 0.16 % ID/g
[4]; 72 h interval
  A549-PDL1 tumor uptake (PET): 0.41 ± 0.04 % ID/g
[4]; co-injection of unmodified anti-PD-L1 antibody or unlabeled tetrazine
  accumulation in A549-PDL1 tumors under blocking: could be blocked
[5]; estimated human
  lowering of total effective dose versus [^18F]Tz-TCO-atezolizumab: over 7.5 fold
[5]; for men, as printed in main text
  effective internal radiation dose: 1.15 × 10^–3 μSv/MBq

## atezolizumab-TCO: atezolizumab (anti-PD-L1 antibody) modified with TCO-PEG4-NHS Ester, average 8 TCO per antibody
[1]; 48 h after antibody-TCO 300 μg
  A549-PDL1 tumor uptake: 1.65 ± 0.15 % ID/g
  blood uptake: 1.86 ± 0.15 % ID/g
  lung uptake: 1.65 ± 0.11 % ID/g
[1]; 48 h after atezolizumab-TCO
  uptake in other organs such as the liver, muscles, bones, and intestines: < 0.96 % ID/g

## [^18F]Tz-TCO-atezolizumab: in vitro ligation product of [^18F]Tz with atezolizumab-TCO, directly labeled radioimmunoconjugate
[2]; 30 min
  cellular uptake: 3.76 % ID/10^6 cells
[2]; 180 min
  cellular uptake: 9.85 % ID/10^6 cells
  internalization rate: 98.1%
[3]
  Kd: 1.38 nM
